# From ChEMBL document CHEMBL4033797, “Discovery of [ cis-3-({(5 R)-5-[(7-Fluoro-1,1-dimethyl-2,3-dihydro-1 H-inden-5-yl)carbamoyl]-2-methoxy-7,8-dihydro-1,6-naphthyridin-6(5 H)-yl}carbonyl)cyclobutyl]acetic Acid (TAK-828F) as a Potent, Selective, and Orally Available Novel Retinoic Acid Receptor-Related Orphan Receptor γt Inverse …” (J Med Chem, 2018)
# Activity calls are given as the source filed them. The rule behind the calls is not given here.
# Key:
# [1] = Lipophilicity, log D of the compound at pH 7.4; format: physicochemical; details: buffer
# Mus musculus [2] = assay: In vivo inverse agonist activity at RORgammat in po dosed C57BL/6 mouse assessed as inhibition of IL-23-induced IL-17A cytokine expression; format: functional
# [3] = AUC (0 to 8 hrs) in mouse at 1 mg/kg, po administered via cassette dosing; format: ADME, organism-based; design: time < 8 hr, dose 1 mg/kg, route oral; details: in vivo
# Method in brief: (§1)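 Mice received a single oral 1 mg/kg dose in cassette format. Plasma was sampled over 8 h for Cmax, Tmax, AUC0–8h, MRT and oral bioavailability (F). Values are means of three determinations.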
# [4] = Oral bioavailability in mouse at 1 mg/kg administered via cassette dosing; format: ADME, organism-based; details: in vivo; method in brief: as §1
# [5] = biological target: T1, Nuclear receptor ROR-alpha (Homo sapiens, UniProt P35398); assay: Inverse agonist activity at human RORalpha expressed in human Jurkat cells assessed as inhibition of transcriptional activity after 10 mins by human IL-17 ROR response element driven-bright-glo luciferase reporter gene assay; format: cell-based
# T1 sequence (P35398 whole entry): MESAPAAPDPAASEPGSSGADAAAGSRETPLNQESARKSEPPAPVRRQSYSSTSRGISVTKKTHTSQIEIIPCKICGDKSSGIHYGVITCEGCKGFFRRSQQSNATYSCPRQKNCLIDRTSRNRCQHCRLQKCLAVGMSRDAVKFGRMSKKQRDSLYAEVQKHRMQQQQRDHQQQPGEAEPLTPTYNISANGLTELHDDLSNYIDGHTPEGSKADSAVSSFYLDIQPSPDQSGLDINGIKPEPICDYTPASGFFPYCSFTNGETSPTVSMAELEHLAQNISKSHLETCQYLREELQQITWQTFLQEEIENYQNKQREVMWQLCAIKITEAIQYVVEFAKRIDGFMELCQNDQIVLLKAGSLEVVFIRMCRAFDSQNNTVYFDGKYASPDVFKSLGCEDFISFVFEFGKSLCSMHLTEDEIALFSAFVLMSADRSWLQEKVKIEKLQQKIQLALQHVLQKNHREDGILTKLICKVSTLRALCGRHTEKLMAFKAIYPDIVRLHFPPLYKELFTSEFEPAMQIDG
# Method in brief: (§2)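 Cell-based reporter assay in human Jurkat cells carrying human RORα or RORβ. Inhibition of transcriptional activity was read as luciferase activity and reported as IC50.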
# Mus musculus [6] = assay: (§3) Anti-inflammatory activity against MOG (35 to 55 residues)-induced EAE C57BL/6 mouse model assessed as inhibition of development of clinical symptoms at 1 mg/kg, administered bid via oral gavage measured after 28 days post Mycobacterium tuberculosis H37Ra/ MOG (35 to 55 residues)/pertussis toxin immunization; format: functional; details: C57BL/6, po, 672 h
# Method in brief: (§4)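 Mice immunized with MOG peptide received oral drug in 0.5% methylcellulose vehicle bid for 28 days. EAE clinical score was recorded from day 0 to day 28, along with cumulative clinical score. Groups were 12 MOG-immunized mice per group plus 4 healthy controls, reported as mean ± S.E. Comparison was against vehicle-treated immunized controls by one-tailed Shirley-Williams test (p<0.025).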
# [7] = Tmax in mouse at 1 mg/kg, po administered via cassette dosing; format: ADME, organism-based; details: in vivo; method in brief: as §1
# [8] = biological target: T2, Nuclear receptor ROR-beta (Homo sapiens, UniProt Q92753); assay: Inverse agonist activity at human RORbeta expressed in human Jurkat cells assessed as inhibition of transcriptional activity after 10 mins by human IL-17 ROR response element driven-bright-glo luciferase reporter gene assay; format: cell-based; method in brief: as §2
# T2 sequence (Q92753 whole entry): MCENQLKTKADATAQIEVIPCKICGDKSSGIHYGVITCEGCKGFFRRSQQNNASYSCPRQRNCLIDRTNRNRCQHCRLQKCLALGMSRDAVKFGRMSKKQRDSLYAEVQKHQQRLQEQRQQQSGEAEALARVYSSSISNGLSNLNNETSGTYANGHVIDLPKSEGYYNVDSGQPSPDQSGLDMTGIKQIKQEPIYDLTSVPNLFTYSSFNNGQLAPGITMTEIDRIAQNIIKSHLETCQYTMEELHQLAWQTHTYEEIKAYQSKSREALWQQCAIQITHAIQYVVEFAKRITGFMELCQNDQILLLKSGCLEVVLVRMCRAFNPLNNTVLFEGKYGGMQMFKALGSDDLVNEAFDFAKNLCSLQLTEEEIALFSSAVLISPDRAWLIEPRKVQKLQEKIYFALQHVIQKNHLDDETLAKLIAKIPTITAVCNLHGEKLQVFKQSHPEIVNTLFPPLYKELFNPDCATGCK
# Mus musculus [9] = assay: In vivo inverse agonist activity at RORgammat in po dosed C57BL/6 mouse assessed as inhibition of IL-23-induced IL-17A expression administered as bid; format: functional, organism-based
# Method in brief: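 Mice were dosed orally twice daily at 0.3, 1 and 3 mg/kg. IL-17A expression induced by IL-23 was then measured, and an effective dose was derived from the dose–response.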
# Mus musculus [10] = assay: Anti-inflammatory activity in activated T cell transfer po dosed mouse colitis model; format: functional, organism-based
# [11] = Cmax in mouse at 1 mg/kg, po administered via cassette dosing; format: ADME, organism-based; design: dose 1 mg/kg, route oral; details: in vivo; method in brief: as §1
# [12] = MRT in mouse at 1 mg/kg, po administered via cassette dosing; format: ADME, organism-based; details: in vivo; method in brief: as §1
# Mus musculus [13] = assay: as §3, with “3” for “1”; format: functional; details: C57BL/6, po, 672 h; method in brief: as §4
# Mus musculus [14] = assay: Anti-inflammatory activity against IL-23 induced po dosed mouse psoriasis model; format: functional, organism-based
SMILES,logD [1],AUC(0-t) at 8 h [3] [ng·h/mL],bioavailability [4] [%],other results
COc1ccc2c(n1)CCN(C(=O)[C@H]1C[C@H](C(=O)O)C1)[C@H]2C(=O)Nc1cc(F)c2c(c1)CCC2(C)C,3.46,–,–,–
COc1ccc2c(c1)CCN(C(=O)CCCC(=O)O)[C@H]2C(=O)Nc1cc(F)c([Si](C)(C)C)c(F)c1,3.96,–,–,"inhibition (Mus musculus [2]): Dose-dependent effect; ED80 (Mus musculus [2]; C57BL/6, po): 7.6 mg/kg"
COc1ccc2c(n1)CCN(C(=O)N1CC(CC(=O)O)C1)[C@H]2C(=O)Nc1cc(F)c2c(c1)CCC2(C)C,3.42,–,–,–
COCC(C)(C)c1c(F)cc(NC(=O)[C@H]2c3ccc(OC)cc3CCN2C(=O)CCCC(=O)O)cc1F,3.16,389,78,–
COc1ccc2c(n1)CCN(C(=O)CCCC(=O)O)[C@H]2C(=O)Nc1cc(F)c2c(c1)CCC2(C)C,3.39,2620,58,inhibition (Mus musculus [2]): Dose-dependent effect
COc1ccc2c(n1)CCN(C(=O)[C@H]1C[C@@H](CC(=O)O)C1)[C@H]2C(=O)Nc1cc(F)c2c(c1)CCC2(C)C,3.53,10100,–,IC50 [5]: ≥ 30 µM; inhibition in vivo at 1 mg/kg (Mus musculus [6]): 50%; Tmax [7]: 2.3 h; IC50 [8]: ≥ 30 µM; inhibition (Mus musculus [9]): Dose-dependent effect; Activity (Mus musculus [10]): Active; Cmax [11]: 1560 ng/mL; MRT [12]: 4.1 h; inhibition in vivo at 3 mg/kg (Mus musculus [13]): 44%; Activity (Mus musculus [14]): Active
COc1ccc2c(n1)CCN(C(=O)[C@H]1C[C@H](CC(=O)O)C1)[C@H]2C(=O)Nc1cc(F)c2c(c1)CCC2(C)C,3.54,–,–,–
COc1ccc2c(c1)CCN(C(=O)CCCC(=O)O)[C@H]2C(=O)Nc1cc(F)c(C(C)(C)C)c(F)c1,3.77,2840,62,–
COc1ccc2c(n1)CCN(C(=O)CCCC(=O)O)[C@H]2C(=O)Nc1cc(F)c([Si](C)(C)C)c(F)c1,4.04,2880,51,–
COc1ccc2c(n1)CCN(C(=O)C[C@H]1C[C@@H](C(=O)O)C1)[C@H]2C(=O)Nc1cc(F)c2c(c1)CCC2(C)C,3.51,–,–,–
COc1ccc2c(n1)CCN(C(=O)C[C@H]1C[C@H](C(=O)O)C1)[C@H]2C(=O)Nc1cc(F)c2c(c1)CCC2(C)C,3.49,–,–,–
COc1ccc2c(c1)CCN(C(=O)CCCC(=O)O)[C@H]2C(=O)Nc1cc(F)c2c(c1)CCC2(C)C,3.37,3440,91,inhibition (Mus musculus [2]): Dose-dependent effect
COc1ccc2c(n1)CCN(C(=O)[C@H]1C[C@@H](C(=O)O)C1)[C@H]2C(=O)Nc1cc(F)c2c(c1)CCC2(C)C,3.39,–,–,–
COc1ccc2c(n1)CCN(C(=O)C1CN(CC(=O)O)C1)[C@H]2C(=O)Nc1cc(F)c2c(c1)CCC2(C)C,3.39,–,–,–
